# The list is not random: actives were taken first. Their share in the collection is about 2.9%.
# hiPSC survival: hiPSC single-cell survival enhancement | AID 602274 | survival enhancement, % at 20 µM | 360,000 compounds, 0.044% hits | ATPlite luminescence; 100% = ROCK inhibitor wells, 0% = DMSO; in the data active = survival enhancement above about 18%;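 also: cells exposed to compounds for 16 hours before the ATP read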
# MIN6 prolif: inducers of beta-cell replication in MIN6 cells; MIN6 cells proliferation, ATPlite luminescence, 48 h; cells starved in 0.2% serum; 100% = growth in 10% serum; proliferation, % at 10 µM; 330,000 compounds, 0.29% hits;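 active = compounds whose signal lies at least 3.5 SD above the mean of all wells on their plate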;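 also: 0% = DMSO-treated cells in low-serum medium and 100% = 10% serum control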
# H9c2 TAG inh: reduces triacylglycerol accumulation in H9c2 cells; Nile Red lipid (TAG) fluorescence; cells loaded with 200 µM oleic acid; inhibition, % at 12.5 µM; 230,000 compounds, 0.66% hits; AID 651582;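 active = pattern-corrected inhibition of lipid staining of at least 50% with the nuclear-stain viability signal not falling by more than 50%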;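 also: 0% = DMSO wells and 100% = triacsin C control wells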
# NR1D1 modulator: modulators of human Rev-erb alpha DNA binding | P20393 | Rev-erbα–FITC-DNA binding, fluorescence polarization, 90 min | activity, % at 10 µM | 370,000 compounds, 0.79% hits | AID 1259318;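 active = activity above about 14%, limit read from the data; passing the limit was not always enough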;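 also: 0% = DMSO wells with 35 nM protein and 100% = DMSO wells with 750 nM protein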
# Target sequence (P20393 whole entry, looked up): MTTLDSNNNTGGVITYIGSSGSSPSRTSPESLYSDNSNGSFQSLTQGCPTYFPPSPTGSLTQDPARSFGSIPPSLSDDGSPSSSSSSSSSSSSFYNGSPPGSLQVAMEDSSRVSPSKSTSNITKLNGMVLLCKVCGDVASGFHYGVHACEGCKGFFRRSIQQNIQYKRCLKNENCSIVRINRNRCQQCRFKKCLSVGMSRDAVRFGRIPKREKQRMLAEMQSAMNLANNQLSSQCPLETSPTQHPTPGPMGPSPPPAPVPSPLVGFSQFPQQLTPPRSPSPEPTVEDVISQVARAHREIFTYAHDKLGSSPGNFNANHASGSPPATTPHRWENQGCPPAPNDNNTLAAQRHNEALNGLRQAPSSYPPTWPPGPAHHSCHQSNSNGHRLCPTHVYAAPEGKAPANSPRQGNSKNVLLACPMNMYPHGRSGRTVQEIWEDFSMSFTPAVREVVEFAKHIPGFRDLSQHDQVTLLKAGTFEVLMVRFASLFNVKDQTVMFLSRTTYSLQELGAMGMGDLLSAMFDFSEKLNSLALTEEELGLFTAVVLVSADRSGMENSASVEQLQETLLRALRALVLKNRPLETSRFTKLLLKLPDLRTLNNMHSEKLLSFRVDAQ
# T cruzi inh: blocks replication of Trypanosoma cruzi; 300,000 compounds, 1.4% hits; inhibition, % (no concentration beside the values); AID 1885; T. cruzi beta-gal in NIH3T3, luminescence, 90 h;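 active = mean inhibition across valid replicates above about 55%, limit read from the data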;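 also: signal also drops with host cell toxicity which is not excluded here; 0% = plate median of DMSO wells and 100% = zero luminescence signal; higher percent means less beta-gal luminescence so fewer parasites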
#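 System: mouse NIH/3T3 fibroblasts infected with β-gal-expressing T. cruzi Tulahuen C4 / Input: NIH/3T3 cells, 5,000 per well / Buffer or medium: Low-serum DMEM with 2% FBS / Probe or stimulus: 5000 reporter trypomastigotes per well / Schedule: ≥90 h infection period, 3 h prior cell attachment / Measured by: GalScreen luminescence, 60 min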
# PG9 binder: binds the HIV-1 gp120 antibody PG9; TR-FRET gp120-PG9 antibody binding; inhibition, % at 6.7 µM; 360,000 compounds, 0.43% hits; AID 624416; in the data active = inhibition above about 8.5%
# NR1D1 mod conf: confirmation of modulators of human Rev-erb alpha DNA binding; shares compounds with NR1D1 modulator; Rev-erb alpha FITC-DNA binding, fluorescence polarization, 90 min; activation, % at 25 µM; 3,000 compounds, 61% hits; AID 1259319;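 active = activation at or above a set limit, or at least 3 SD above the negative control mean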;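 also: 0% = 35 nM protein with DMSO and 100% = 750 nM protein high control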
# RORg DNA counter: RORgamma DNA-binding activity, dose-response counter-screen. shares compounds with NR1D1 modulator. 910 compounds, 8% hits. IC50, µM. purified RORgamma protein-FITC-DNA binding, fluorescence polarization;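 active = Compounds whose fitted half-maximal concentration for disrupting protein-DNA binding is below 10 micromolar; the record names Rev-erb in its text, so the target is in doubt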
# * hit, by the source's call; i = inactive; / = no result shown.
SMILES,hiPSC survival,MIN6 prolif,H9c2 TAG inh,NR1D1 modulator,T cruzi inh,PG9 binder,NR1D1 mod conf,others
CN1C(=O)/C(=C\c2ccc(N(C)C)cc2)OC1=S,-1,-2,/,10,1,-2,/,
O=S(=O)([N-]c1nc2ccccc2nc1-n1cc[n+](Cc2ccccc2)c1)c1ccc(Br)cc1,1,1,-7,67*,8,-1,46*,RORg DNA counter=5*
CCOC(=O)c1sc2nc(C)nc(NC3CCC(O)CC3)c2c1C (stereo unspecified),-1,-1,/,24*,-11,-2,3,
O=C(Nc1nc(-c2cccs2)c(-c2cccs2)s1)C1CCCC1,4,/,/,80*,1,4,114*,RORg DNA counter=i
COc1ccc(C(=O)Nc2nc(-c3ccccc3)c(C(C)=O)s2)c(OC)c1,-1,-2,11,25*,-19,2,15,
CC(C)C[C@H]1COc2cc(NCc3ccc(Cl)c(Cl)c3)ccc2S(=O)(=O)N1,/,/,/,17*,/,6,6,
COC(=O)c1cc2c(=O)c3ccccc3oc2nc1C,-1,/,/,-3,-16,1,/,
Cc1ccc2c(c1)S/C(=C\c1cccc[n+]1C)N2CCO,0,-7,/,17,46,1,/,
CCCN1C=CC(=CC=C(C#N)C#N)C=C1,0,-1,-39,28*,3,-13,13,
COc1cc2c(cc1OC)C1=C(C#N)CC/C(=N\S(=O)(=O)c3ccccc3)N1CC2,4,8,6,-8,-3,0,/,
Cc1sc2nc(CN3CCOCC3)nc(N3CCC(C(N)=O)CC3)c2c1C,-1,-3,0,1,-3,-1,/,
Cc1ccc(C(=O)N(Cc2nc(-c3ccc(C)cc3)no2)C(C)C)cc1,1,-5,/,2,-4,-1,/,
CCOC(=O)Nc1ccc2c(c1)N(C(=O)CN(C)C)c1ccccc1S2,9,/,1,1,/,0,/,
CCCc1cc(=O)oc2cc(OCC(=O)N3CCc4ccccc43)ccc12,0,3,/,21*,-10,2,8,
O=C(Nc1ccccc1N1CCCC1)c1ccc(Cl)cc1Cl,-1,-2,-13,1,-2,1,/,
CN(C)CCCN(C(=O)c1ccc(S(=O)(=O)N(C)Cc2ccccc2)cc1)c1nc2c(F)cccc2s1,0,-7,2,-2,36,1,/,
O=S(=O)(Nc1ccc(Br)cc1)N1CCOCC1,0,-5,4,5,-10,-2,/,
CCOc1cccc2sc(Nc3nc4ccc(NC(C)=O)cc4s3)nc12,2,-3,29,49*,57*,8,16,
O=c1c2cc(Br)ccc2[nH]c(=S)n1Cc1ccccc1,0,-5,/,39*,-6,2,18*,
CCOc1ccc(CNC(=O)Cn2c(=O)c3cccn3c3ccccc32)cc1,0,1,/,39*,9,1,24*,
COc1ccc2nc(SCC(=O)Nc3ccc4sc(C)nc4c3)c(C#N)cc2c1,3,2,-100,92*,17,6,123*,RORg DNA counter=>40
CNC(=O)COc1ccccc1C(=O)Nc1ccc2c(c1)oc1ccccc12,-3,0,/,58*,24,1,79*,RORg DNA counter=i
CC(C)(C)S(=O)N1Cc2cc(C(=O)NCc3ccc(Oc4ccccc4)cc3)nc(-c3cccc(-c4cc5ccccc5o4)c3)c2[C@H]1CCO (stereo partly specified),0,/,/,-2,/,-1,/,
CCN(CC)c1ccc2c(C)c(Cl)c(=O)oc2c1,0,2,5,-3,-9,1,/,
CCN1C(=O)C2(C(C(=O)c3ccc(C)o3)=C(O)C(=O)N2CCCN2CCOCC2)c2ccccc21 (stereo unspecified),4,-1,/,-1,-2,1,/,
SMILES,hiPSC survival,MIN6 prolif,H9c2 TAG inh,NR1D1 modulator,T cruzi inh,PG9 binder,NR1D1 mod conf,others
CN(C)c1ccc(/C=C/c2nc3ccccc3c(=O)n2-c2ccc(C(=O)O)cc2)cc1,2,-4,/,23*,-4,0,24*,
Cc1[nH]nc2nc(SCC(=O)NCCC3=CCCCC3)n(-c3ccc(Br)cc3)c(=N)c12,3,-7,/,29*,2,1,30*,RORg DNA counter=>40
COc1ccc(-c2ccc3oc(-c4ccsc4)cc(=O)c3c2)cn1,-1,-3,-16,-1,/,-1,/,
COc1ccc(C(=O)Nc2nc3cc4c(cc3s2)OCO4)c(OC)c1,-1,-4,-1,19*,-36,6,11*,
Cc1cccc(C)c1-n1nnnc1C1(C)CN(S(C)(=O)=O)CC(=O)N1Cc1ccc(F)cc1 (stereo unspecified),/,/,/,8,/,/,/,
CC(C)C(=O)N[C@@H]1c2ccccc2CC[C@@H]1OCc1ccccc1,-2,/,-5,-1,/,0,/,
Cn1c(=O)c2c(nc(SCC(=O)c3cccs3)n2Cc2ccc(F)cc2)n(C)c1=O,-2,-4,/,133*,5,1,100*,RORg DNA counter=>40
CCCc1cc(=O)oc2cc(C)cc(OC(C)C(=O)NCc3cccnc3)c12 (stereo unspecified),0,-3,/,2,-1,-2,/,
O=C(Nc1ccccc1C(F)(F)F)OCCN1C(=O)CCC12CCC(c1ccccc1)CC2 (stereo unspecified),/,/,/,26*,/,/,28*,RORg DNA counter=>40
Cc1ccc(-c2cc(C(F)F)nc3sc4c(=O)[nH]cnc4c23)cc1,4,-8,11,107*,/,3,113*,RORg DNA counter=>40
O=C(Nc1ccccn1)c1c(O)c2cccc3c2n(c1=O)CCC3,0,1,2,32*,-24,1,7,
COc1ccc(CNC(=O)CSc2nnnn2C)cc1OC,-1,-2,6,31*,-6,-2,-2,
Cc1cc(NC(=O)c2c(F)cccc2F)n(-c2nc3ccccc3[nH]2)n1,-1,-6,/,0,18,-2,/,
O=C(/C=C1\OCc2ccccc21)c1ccccc1,/,/,/,13*,/,1,-4,
O=C(Nc1nc2ccccc2s1)c1ccccc1,-1,-5,8,8,-1,0,/,
O=C1c2cnc3nc(SCc4cccc(Cl)c4)nn3c2CC2c3ccccc3CCN12 (stereo unspecified),1,-4,/,34*,22,-2,11,
CCOC(=O)[C@@]12CCCC3=C1N(CCC3)C(=O)[C@H]2CC(=O)N1CCC(c2ccccc2)CC1,/,/,/,4,/,/,/,
OCCNc1nc2ccccc2nc1NCCO,0,-1,10,-4,-12,-1,/,
Cc1c(NC(=O)C2CCCN(S(=O)(=O)c3cnc[nH]3)C2)c(=O)n(-c2ccccc2)n1C (stereo unspecified),1,-2,-3,2,-24,-1,/,
O=C(COc1ccc2c3c(c(=O)oc2c1)CCC3)N[C@@H](CSCc1ccccc1)C(=O)O,-1,-4,/,3,-16,-1,/,
